From PubChem BioAssay
KCNK3 block: human KCNK3 channel inhibition, primary screen; actives 0.84% (n = 340,000); B-score at 10 µM; CHO-KCNK3 thallium flux, FluxOR fluorescence; active compounds read low;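 active means B-score under library mean minus 4 SD, starting fluorescence ratio at most library mean plus 5 SD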;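 further: more negative B-score means stronger inhibition of thallium flux through KCNK3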
KCNK9 block: inhibitors of human KCNK9 two-pore domain potassium channel | B-score at 10 µM | Q9NPC2 | HEK293 KCNK9, FluxOR thallium flux fluorescence; active compounds read low | actives 1.2% (n = 310,000);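 active means ratio B-score over 3 SD below the library mean, with starting fluorescence within 5 SD of its mean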;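 further: negative B-score means less thallium flux so channel inhibition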
KCNQ1 act: potentiators or activators of human KCNQ1 potassium channel. P51787. CHO-K1 KCNQ1, thallium flux FluxOR fluorescence; active compounds read high. B-score at 10 µM. actives 0.35% (n = 310,000);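 active means fluorescence ratio B-score, a plate-corrected score, at least three library SD, with initial intensity B-score within 5 SD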
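Test system: CHO-K1 cells stably expressing KCNQ1 / Medium: assay buffer / Also added: depolarizing K+/Tl+ stimulus, K2SO4 and Tl2SO4 each 12.5 mM in 5x stock / Incubation: 90 min dye loading and 20 min compound exposure, both at room temperature / Signal: thallium influx via FluxOR fluorescence, kinetic imaging / Evaluation: B score of baseline-normalized fluorescence ratio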
hERG rescue: hERG (human) protection from proarrhythmic block | Q12809 | CHO-hERG, FluxOR thallium flux, dofetilide IC70 present | activation (rescue from dofetilide block), less the hit threshold, % at 10 µM | actives 0.51% (n = 310,000);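 active means activation above the mean of controls blocked by dofetilide plus 5 SD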;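 further: thallium influx through hERG after potassium depolarization seen as dye fluorescence rise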
KCNQ1 inh: inhibitors of human KCNQ1 potassium channel; P51787; CHO-K1 KCNQ1, FluxOR thallium flux fluorescence; active compounds read high; B-score at 10 µM; actives 1.3% (n = 310,000); AID 2642;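 active means compounds whose thallium flux B-score, printed positive for inhibition, exceeds three library SD while starting fluorescence stays within three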;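 further: channel opened by potassium depolarization with thallium stimulus after 20 min compound exposure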
Cl transport mod: modulates chloride dependent transport by human KCC2. AID 1456. B-score of Tl+ flux slope (higher = more flux/activation; lower = inhibition) at 10 µM. Q9H2X9. KCC2 cells, thallium flux FluoZin-2 fluorescence. actives 2.2% (n = 190,000);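 active means thallium flux slope and its plate-corrected score both differing from the plate sample mean at a set confidence after two filtering rounds, in either direction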;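 further: slope of fluorescence scaled to starting intensity during 10 to 20 s after thallium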
Active calls of the source: *. Only some compounds are listed: those with a hit (about 4.1% of all), similar ones and a draw of the others.

What do the screens show for `NC(=O)c1ccccc1NC(=O)N1CCOCC1`?
KCNK3 block: inactive; KCNK9 block: inactive; KCNQ1 act: 9*; hERG rescue: 1.9; KCNQ1 inh: inactive

Results for Cc1ccc(NC(=O)C(c2ccccc2)c2ccccc2)c(O)c1 ?
KCNK3 block: inactive; KCNK9 block: -7.77*; KCNQ1 act: inactive; hERG rescue: -12.8; KCNQ1 inh: inactive

Results for COC(=O)c1ccc(CN2CCN(CCC(C)C)C(CCO)C2)cc1 (stereo not given) ?
KCNK3 block: inactive; KCNK9 block: inactive; KCNQ1 act: inactive; hERG rescue: -18.4; KCNQ1 inh: 6*; Cl transport mod: 0.74

Results for C=CCn1c(=S)[nH]c2ccccc2c1=O ?
KCNK3 block: inactive

Results for c1ccc(C2OC3c4cccc5cccc(c45)C3N2c2ccccc2)cc1 (stereo not given) ?
KCNK3 block: inactive; KCNK9 block: -7.88*; KCNQ1 act: inactive; hERG rescue: -13.0; KCNQ1 inh: inactive; Cl transport mod: 0.00319

How did CC(C)c1ccc(NC(=O)/C(C#N)=C/c2ccncc2)cc1 do in these assays?
KCNK3 block: inactive; KCNK9 block: inactive; KCNQ1 act: 8*; hERG rescue: -12.0; KCNQ1 inh: inactive

How did CN(CC(=O)Nc1ccccc1Cl)C(=O)COC(=O)CSc1ccc(Cl)cc1 do in these assays?
KCNK3 block: inactive

Results for O=C(COc1ccccc1)N1CCN(S(=O)(=O)c2cccs2)CC1 ?
KCNK3 block: inactive; KCNK9 block: inactive; KCNQ1 act: 9*; hERG rescue: -2.0; KCNQ1 inh: inactive; Cl transport mod: 0.587

Results for Cc1ccc(C(=O)O)cc1NC(=O)c1ccc2c(c1)C(=O)N(c1ccc([N+](=O)[O-])cc1)C2=O ?
KCNK3 block: inactive; KCNK9 block: inactive; KCNQ1 act: inactive; hERG rescue: -0.3; KCNQ1 inh: inactive

How did COc1ccc(NC(=O)c2cc(C)no2)cc1 do in these assays?
KCNK3 block: inactive; KCNK9 block: inactive; KCNQ1 act: inactive; hERG rescue: -5.1; KCNQ1 inh: inactive

What do the screens show for `COc1cccc(NC(=S)NCCC(c2ccccc2)c2ccccc2)c1`?
KCNK3 block: inactive; KCNK9 block: inactive; KCNQ1 act: inactive; hERG rescue: -9.6; KCNQ1 inh: 10*; Cl transport mod: 0.626

How did CCOCCCn1c(=S)[nH]c2cc(C(=O)NC3CCCC(C)C3C)ccc2c1=O (stereo not given) do in these assays?
KCNK3 block: inactive; KCNK9 block: inactive; KCNQ1 act: inactive; hERG rescue: -8.2; KCNQ1 inh: inactive

What do the screens show for `Cc1nc(N2CCC(C)CC2)c2oc3ccccc3c2n1`?
KCNK3 block: inactive; KCNK9 block: inactive; KCNQ1 act: inactive; hERG rescue: -10.7; KCNQ1 inh: inactive; Cl transport mod: -1.41

What do the screens show for `CCOc1ccc(Oc2ccc(C(F)(F)F)cc2N)cc1`?
KCNK3 block: inactive; KCNK9 block: inactive; KCNQ1 act: inactive; hERG rescue: -11.0; KCNQ1 inh: inactive; Cl transport mod: 0.00565

Results for CN(C)S(=O)(=O)c1cccc(NC(=S)NC2CCCCC2)c1 ?
KCNK3 block: inactive; KCNK9 block: inactive; KCNQ1 act: inactive; hERG rescue: -8.9; KCNQ1 inh: inactive; Cl transport mod: 0.261

Results for COc1ccc(OC)c(Nc2nc(-c3sc(N)nc3C)cs2)c1 ?
KCNK3 block: inactive; KCNK9 block: -6.71*; KCNQ1 act: inactive; hERG rescue: -9.4; KCNQ1 inh: inactive; Cl transport mod: -0.0152

How did CCn1c(Cn2nnc(-c3ccccc3)n2)nnc1SCC(=O)Nc1ccc(C(C)=O)cc1 do in these assays?
KCNK3 block: inactive; KCNK9 block: inactive; KCNQ1 act: inactive; hERG rescue: 4.6*; KCNQ1 inh: inactive; Cl transport mod: 0.64

What do the screens show for `N#CCCSc1nc(N2CCOCC2)c2c(c1C#N)CCCC2`?
KCNK3 block: inactive; KCNK9 block: inactive; KCNQ1 act: inactive; hERG rescue: -16.0; KCNQ1 inh: inactive; Cl transport mod: -0.728

How did CCCC1CC(C)(c2csc(Nc3ccc(OCC)cc3)n2)OC1=O (stereo not given) do in these assays?
KCNK3 block: inactive; KCNK9 block: -7.67*; KCNQ1 act: inactive; hERG rescue: -2.2; KCNQ1 inh: inactive; Cl transport mod: -0.25

What do the screens show for `CN(c1ccc(F)cc1)S(=O)(=O)c1ccc(Cl)c(C(=O)NC2(C)CCS(=O)(=O)C2)c1` (stereo not given)?
KCNK3 block: inactive

Results for CCCN(CCC)C(=S)NC(=O)c1ccc(Cl)cc1Cl ?
KCNK3 block: inactive; KCNK9 block: inactive; KCNQ1 act: 55*; hERG rescue: 24.7*; KCNQ1 inh: inactive; Cl transport mod: 41.9*

How did CC(C(=O)OCC(=O)NC1CCCC1)N1C(=O)c2ccccc2C1=O (stereo not given) do in these assays?
KCNK3 block: inactive

Results for O=C(CN1CCN(c2cccc(C(F)(F)F)c2)CC1)N(C1CCCC1)C1CCS(=O)(=O)C1 (stereo not given) ?
KCNK3 block: -8.73*

Results for O=[N+]([O-])c1ccc(Cl)c(/C=N/N2CCN(c3ccccc3)CC2)c1 ?
KCNK3 block: inactive; KCNK9 block: -7.84*; KCNQ1 act: inactive; hERG rescue: -0.5; KCNQ1 inh: inactive

Results for Cc1ccc(-n2nc(C)c3c(C)c(CCC(=O)Nc4ccc(CN5CCCC5)cc4)c(C)nc32)cc1 ?
KCNK3 block: inactive; KCNK9 block: inactive; KCNQ1 act: inactive; hERG rescue: -20.2; KCNQ1 inh: 6*; Cl transport mod: 0.174

How did O=C(CSc1nc2ccccc2n1CCc1ccccc1)c1ccc(O)c(O)c1 do in these assays?
KCNK3 block: inactive; Cl transport mod: 7.84*

What do the screens show for `CC(=O)OCCn1c2nc(=O)[nH]c(=O)c-2nc2cc(C)c(C)cc21`?
KCNK3 block: inactive; KCNK9 block: inactive; KCNQ1 act: inactive; hERG rescue: -45.5; KCNQ1 inh: 37*

What do the screens show for `CCCCOc1ccc(C(=O)Nc2ccc(S(=O)(=O)Nc3cc(C)on3)cc2)cc1OC`?
KCNK3 block: inactive; KCNK9 block: inactive; KCNQ1 act: inactive; hERG rescue: 4.9*; KCNQ1 inh: inactive; Cl transport mod: 0.242

How did COc1cc(C(=O)N(CCc2ccccc2)C2=CC3CCC(C2)N3C)cc(OC)c1OC (stereo not given) do in these assays?
KCNK3 block: inactive; KCNK9 block: inactive; KCNQ1 act: inactive; hERG rescue: -6.9; KCNQ1 inh: inactive; Cl transport mod: -0.947

Results for CC(C)C1Cc2c(sc3ncnc(NN)c23)CO1 (stereo not given) ?
KCNK3 block: inactive; KCNK9 block: inactive; KCNQ1 act: inactive; hERG rescue: -5.2; KCNQ1 inh: inactive
